Source: ChEMBL document CHEMBL1141112, “Synthesis and antiinflammatory activity of coumarin derivatives” (J Med Chem, 2005)
The source made the active and inactive calls. No cut-off for these calls is given here.

Experiments:
[1] = system: Rattus norvegicus; assay: Percent inhibition of carrageenan 2% (0.1 mL intradermal) induced paw edema at the i.p. dose of 0.01 m mol/kg in fisher 344 rats; n=5; assay type: functional
In short: (§1)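 Right hind paw edema in Fischer 344 rats (150–200 g) induced by intradermal 0.1 mL 2% carrageenin in water. Rats killed 3.5 h after carrageenin; injected minus uninjected paw weight compared with water-treated controls and expressed as percent inhibition. Mean of two experiments, five animals per group; Student's t-test.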

[2] = Superoxide radical scavenging activity at 1 mM upon incubation for 2 min at RT in pH 7.4 with PMS, NADH and NBT by nitroblue tetrazolium method
[3] = Percent heme protein dependent lipid peroxidation at (1 mM) upon incubation for 10 min at 37 degree C. in pH 7.4 with arachidonic acid and H2O2; assay type: functional
In short: (§2)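 Heme 50 μM, arachidonic acid 0.4 mM, test compound and H2O2 0.5 mM incubated together for 10 min at 37 °C in KH2PO4–KOH buffer (50 mM, pH 7.4). Tested at 0.1 and 1 mM. At least triplicate; absorbance SD under 10% of mean.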

[4] = Percent heme protein dependent lipid peroxidation at (0.1 mM) upon incubation for 10 min at 37 degree C. in pH 7.4 with arachidonic acid and H2O2; assay type: functional; in short: as §2
[5] = system: Rattus norvegicus; assay: Onset of arthritis measured as arthritic score at i.p. dose of 0.001 m mol/kg in rats injected intradermally with Freund's adjuvant after 20 days; assay type: functional
In short: (§3)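 Fischer 344 rats, five per group, given Freund's adjuvant (0.6 mg desiccated Mycobacterium butyricum in 0.1 mL liquid paraffin) intradermally at tail base. Compound given ip at 0.001 mmol/kg from day 0, every other day for 24 days; absolute controls got vehicle only. Score: one point per inflamed wrist/ankle plus one per involved phalangeal joint, max five per limb, every 2 days from day 14. Run in duplicate.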

[6] = system: Rattus norvegicus; assay: Percent change in body weight of (FA) adjuvant induced rats at i.p. dose of 0.001 m mol/kg after 24 days; assay type: functional
[7] = system: Rattus norvegicus; assay: Onset of arthritis measured as arthritic score at i.p. dose of 0.001 m mol/kg in rats injected intradermally with Freund's adjuvant after 16 days; assay type: functional; in short: as §3
[8] = system: Rattus norvegicus; assay: Onset of arthritis measured as arthritic score at i.p. dose of 0.001 m mol/kg in rats injected intradermally with Freund's adjuvant after 2 days; assay type: functional; in short: as §3
[9] = system: Rattus norvegicus; assay: Onset of arthritis measured as arthritic score at i.p. dose of 0.001 m mol/kg in rats injected intradermally with Freund's adjuvant after 24 days; assay type: functional; in short: as §3
[10] = Superoxide radical scavenging activity at 1 mM upon incubation for 2 min at RT in pH 7.4 with PMS, NADH and NBT by nitroblue tetrazolium method; no action
[11] = biological target: Prostaglandin G/H synthase 1 (Homo sapiens) (UniProt P23219); settings: at 1 mM
[12] = system: Rattus norvegicus; assay: Onset of arthritis measured as arthritic score at i.p. dose of 0.001 m mol/kg in rats injected intradermally with Freund's adjuvant after 10 days; assay type: functional; in short: as §3
[13] = system: Rattus norvegicus; assay: Onset of arthritis measured as arthritic score at i.p. dose of 0.001 m mol/kg in rats injected intradermally with Freund's adjuvant after 12 days; assay type: functional; in short: as §3
[14] = system: Rattus norvegicus; assay: Onset of arthritis measured as arthritic score at i.p. dose of 0.001 m mol/kg in rats injected intradermally with Freund's adjuvant after 18 days; assay type: functional; in short: as §3
[15] = system: Rattus norvegicus; assay: Onset of arthritis measured as arthritic score at i.p. dose of 0.001 m mol/kg in rats injected intradermally with Freund's adjuvant after 0 days; assay type: functional; in short: as §3
[16] = biological target: T1, Seed linoleate 13S-lipoxygenase-1 (Glycine max, UniProt P08170); assay: Inhibitory concentration against soybean lipoxygenase upon incubation with sodium linoleate (0.1 mM) at RT
T1 sequence (P08170 whole entry): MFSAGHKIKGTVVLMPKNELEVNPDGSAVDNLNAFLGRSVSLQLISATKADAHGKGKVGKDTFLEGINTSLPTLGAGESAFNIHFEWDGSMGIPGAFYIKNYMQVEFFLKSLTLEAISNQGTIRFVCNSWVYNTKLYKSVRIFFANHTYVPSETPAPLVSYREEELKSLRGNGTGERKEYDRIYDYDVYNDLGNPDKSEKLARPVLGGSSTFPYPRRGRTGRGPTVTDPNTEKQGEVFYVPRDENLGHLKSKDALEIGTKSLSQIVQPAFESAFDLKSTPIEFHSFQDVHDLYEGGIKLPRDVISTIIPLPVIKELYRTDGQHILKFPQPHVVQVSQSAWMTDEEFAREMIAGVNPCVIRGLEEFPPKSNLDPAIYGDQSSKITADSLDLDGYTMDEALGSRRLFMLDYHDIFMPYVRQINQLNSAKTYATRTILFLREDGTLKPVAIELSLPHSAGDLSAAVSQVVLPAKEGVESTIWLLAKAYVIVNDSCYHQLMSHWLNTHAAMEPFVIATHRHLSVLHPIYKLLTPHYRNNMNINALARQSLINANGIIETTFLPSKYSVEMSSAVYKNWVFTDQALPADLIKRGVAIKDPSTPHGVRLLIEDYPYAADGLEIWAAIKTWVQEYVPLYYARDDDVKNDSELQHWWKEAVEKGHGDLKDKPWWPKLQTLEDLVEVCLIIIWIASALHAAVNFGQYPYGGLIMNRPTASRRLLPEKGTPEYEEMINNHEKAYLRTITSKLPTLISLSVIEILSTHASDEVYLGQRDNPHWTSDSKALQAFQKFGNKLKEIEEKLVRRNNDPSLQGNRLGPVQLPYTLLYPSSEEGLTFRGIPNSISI
In short: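 Soybean lipoxygenase (0.2 mL enzyme solution, 1/3 ×10^4 w/v in saline) incubated at room temperature with test compounds in ethanol and sodium linoleate 0.1 mM as substrate. Conversion to 13-hydroperoxylinoleic acid followed at 234 nm and compared with NDGA as standard inhibitor. Run at least in triplicate; SD of absorbance under 10% of mean.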

[17] = system: Rattus norvegicus; assay: Onset of arthritis measured as arthritic score at i.p. dose of 0.001 m mol/kg in rats injected intradermally with Freund's adjuvant after 8 days; assay type: functional; in short: as §3
[18] = system: Rattus norvegicus; assay: Onset of arthritis measured as arthritic score at i.p. dose of 0.001 m mol/kg in rats injected intradermally with Freund's adjuvant after 6 days; assay type: functional; in short: as §3
[19] = system: Rattus norvegicus; assay: Duration of paralysis in rats (injected i.p. with 10 mg/1 mL/g of zoxazolamine) at i.p. dose of 0.001 m mol/kg after 24 days; assay type: functional
In short: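 Fischer 344 rats, groups of five, given Freund's Adjuvant intradermally at tail base; compound ip 0.001 mmol/kg from day zero every other day for 24 days. On day 24, ≥12 h after last dose, zoxazolamine ip 10 mg/1 mL/g as aqueous Tween 80 suspension; paralysis duration timed. Run in duplicate.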

[20] = system: Rattus norvegicus; assay: Onset of arthritis measured as arthritic score at i.p. dose of 0.001 m mol/kg in rats injected intradermally with Freund's adjuvant after 22 days; assay type: functional; in short: as §3
[21] = system: Rattus norvegicus; assay: Onset of arthritis measured as arthritic score at i.p. dose of 0.001 m mol/kg in rats injected intradermally with Freund's adjuvant after 14 days; assay type: functional; in short: as §3
[22] = system: Rattus norvegicus; assay: Onset of arthritis measured as arthritic score at i.p. dose of 0.001 m mol/kg in rats injected intradermally with Freund's adjuvant after 4 days; assay type: functional; in short: as §3
[23] = system: Rattus norvegicus; assay: Percent inhibition of carrageenan 2% (0.1 mL intradermal) induced paw edema at the i.p. dose of 0.01 m mol/kg in fisher 344 rats; n=5; no action; assay type: functional, organism-based; in short: as §1
[24] = Percent heme protein dependent lipid peroxidation (0.1 mM) upon incubation for 10 min at 37 degree C. in pH 7.4 with arachidonic acid and H2O2; no action; assay type: functional; in short: as §2
[25] = Percent heme protein dependent lipid peroxidation (1 mM) upon incubation for 10 min at 37 degree C. in pH 7.4 with arachidonic acid and H2O2; no action; assay type: functional; in short: as §2
[26] = system: Rattus norvegicus; assay: Onset of arthritis measured as arthritic score at p.o. dose of 80 mg/kg in rats injected intradermally with Freund's adjuvant after 24 days; assay type: functional; settings: route oral
[27] = biological target: T1, Seed linoleate 13S-lipoxygenase-1; assay: Inhibitory concentration against soybean lipoxygenase upon incubation with sodium linoleate (0.1 mM) at RT; no action

Sequence of Prostaglandin G/H synthase 1 (Homo sapiens) (P23219 whole entry): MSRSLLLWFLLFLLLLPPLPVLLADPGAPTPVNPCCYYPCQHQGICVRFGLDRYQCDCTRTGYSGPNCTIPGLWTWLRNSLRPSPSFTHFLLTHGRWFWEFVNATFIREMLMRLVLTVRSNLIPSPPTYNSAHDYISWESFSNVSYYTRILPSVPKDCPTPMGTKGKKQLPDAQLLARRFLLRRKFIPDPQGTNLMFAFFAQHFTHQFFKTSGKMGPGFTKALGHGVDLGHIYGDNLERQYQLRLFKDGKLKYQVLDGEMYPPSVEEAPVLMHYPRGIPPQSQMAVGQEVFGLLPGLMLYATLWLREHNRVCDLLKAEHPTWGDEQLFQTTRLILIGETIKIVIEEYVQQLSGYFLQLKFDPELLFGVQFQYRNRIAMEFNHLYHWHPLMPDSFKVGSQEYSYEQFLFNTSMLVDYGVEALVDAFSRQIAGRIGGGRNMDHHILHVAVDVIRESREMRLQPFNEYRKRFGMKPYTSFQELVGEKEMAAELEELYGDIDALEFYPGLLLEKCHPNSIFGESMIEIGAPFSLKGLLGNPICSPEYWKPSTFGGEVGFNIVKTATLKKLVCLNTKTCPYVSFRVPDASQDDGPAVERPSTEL

SMILES	Inhibition [1] [%]	Scavenging Activity [2] [%]	Lipid peroxidation [3] [%]	Lipid peroxidation [4]	Scavenging Activity [10]	IC50 [16] [µM]	Lipid peroxidation [24]	other results
O=c1ccc2ccccc2o1 [COUMARIN]	30.2	88.9	19.2	9.1%	–	–	–	–
O=c1ccc2ccc(O)c(CN3CCNCC3)c2o1	77.7	–	21.9	19.5%	No action	100	–	Arthritic score [5]: 3; Change of body weight [6]: 18.4%; Arthritic score [7]: 0; Arthritic score [8]: 0; Arthritic score [9]: 5.8; inhibition [11]: 11%; Arthritic score [12]: 0; Arthritic score [13]: 0; Arthritic score [14]: 3.2; Arthritic score [15]: 0; Arthritic score [17]: 0; Arthritic score [18]: 0; Paralysis [19]: 292 min; Arthritic score [20]: 4.8; Arthritic score [21]: 1.2; Arthritic score [22]: 0
O=c1ccc2ccc(O)cc2o1 [UMBELLIFERONE]	–	80.6	26.1	14.6%	–	43	–	Arthritic score [5]: 2.6; inhibition [23]: No Action; Change of body weight [6]: 18.6%; Arthritic score [7]: 1.2; Arthritic score [8]: 0; Arthritic score [9]: 4; Arthritic score [12]: 0; Arthritic score [13]: 0; Arthritic score [14]: 1.8; Arthritic score [15]: 0; Arthritic score [17]: 0; Arthritic score [18]: 0; Paralysis [19]: 232.5 min; Arthritic score [20]: 5.2; Arthritic score [21]: 1.2; Arthritic score [22]: 0
NCCNCc1c(O)ccc2ccc(=O)oc12	56	–	22.1	–	No action	> 1000	No action	–
O=c1ccc2ccc(O)c(CNCc3ccccc3)c2o1	47.5	–	35.6	19.5%	No action	44	–	–
CC(Cc1ccc(O)c(O)c1)C(C)Cc1ccc(O)c(O)c1 (stereo not drawn)	–	–	26.1	inactive	inactive	–	–	–
CN1COc2ccc3ccc(=O)oc3c2C1	53.6	–	–	–	–	42	No action	Lipid peroxidation [25]: No action
O=c1ccc2ccc(O)c(CN3CCOCC3)c2o1	75.7	58.3	19.9	19.5%	–	> 1000	–	Arthritic score [5]: 3.25; Change of body weight [6]: 7%; Arthritic score [7]: 1.25; Arthritic score [8]: 0; Arthritic score [9]: 3.5; inhibition [11]: 32%; Arthritic score [12]: 0; Arthritic score [13]: 0; Arthritic score [14]: 2.5; Arthritic score [15]: 0; Arthritic score [17]: 0; Arthritic score [18]: 0; Paralysis [19]: 212 min; Arthritic score [20]: 4.25; Arthritic score [21]: 1.2; Arthritic score [22]: 0
CCCCC1C(=O)N(c2ccccc2)N(c2ccccc2)C1=O [PHENYLBUTAZONE]	–	–	–	–	–	–	–	Arthritic score [26]: 9
CC(C)CNCc1c(O)ccc2ccc(=O)oc12	55.4	33.3	–	–	–	47	No action	Lipid peroxidation [25]: No action
NCCCNCc1c(O)ccc2ccc(=O)oc12	53.4	50	–	–	–	> 1000	No action	Lipid peroxidation [25]: No action
O=c1ccc2ccc(O)c(CNCCc3ccccc3)c2o1	31.2	22.2	5.5	18.2%	–	41	–	–
CCCCCNCc1c(O)ccc2ccc(=O)oc12	52.7	–	5.7	8.6%	No action	59	–	–
CCNCc1c(O)ccc2ccc(=O)oc12	53.6	–	5.5	–	No action	52	No action	–
O=C(O)/C=C/c1ccc(O)c(O)c1	–	86.1	5.5	–	–	–	inactive	–
CCCCCN(CCCCC)Cc1c(O)ccc2ccc(=O)oc12	46.2	–	13.7	–	No action	13	No action	–
COc1ccc2c(c1)c(CC(=O)O)c(C)n2C(=O)c1ccc(Cl)cc1 [INDOMETHACIN]	47	–	–	–	–	–	–	–
CC(=O)CC(c1ccccc1)c1c(O)c2ccccc2oc1=O (stereo not drawn) [WARFARIN]	41	25	–	–	–	–	No action	IC50 [27]: No Action; Lipid peroxidation [25]: No action
O=c1ccc2ccc(O)c(CN3CCCCC3)c2o1	47.4	–	7.6	–	No action	37	No action	–
